Data published in ChEMBL document CHEMBL1914430, “Synthesis of some new 1,3,5-trisubstituted pyrazolines bearing benzene sulfonamide as anticancer and anti-inflammatory agents” (Bioorg Med Chem Lett, 2011).

Key:
Type in all cases: functional
K562 = assay: Anticancer activity against human K562 cells after 48 hrs; conditions: K562, 48 h
Outline: (§1)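 NCI Drug Evaluation Branch 60-cell-line screen across leukemia, melanoma, lung, colon, CNS, ovarian, renal, prostate and breast panels. The incubation period is 48 h. Parameters are derived from dose–response data: GI50 is the concentration giving 50% decrease in net growth, TGI is total growth inhibition, and LC50 is net 50% loss of initial cells. Values beyond the tested range are reported as greater or less than the maximum or minimum concentration.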

SR = assay: Anticancer activity against human SR cells after 48 hrs
Outline: (§2)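 NCI 60-line panel protocol with a 48 h incubation. Per line: GI50 = concentration giving 50% decrease in net cell growth; TGI = total growth inhibition; LC50 = net 50% loss of initial cells. When the level was not reached or was exceeded, the value is given as greater or less than the highest or lowest concentration tested.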

EKVX = assay: Anticancer activity against human EKVX cells after 48 hrs; outline: as §1
HOP-62 = assay: Anticancer activity against human HOP62 cells after 48 hrs; conditions: HOP-62, 48 h; outline: as §1
NCI-H23 = assay: Anticancer activity against human NCI-H23 cells after 48 hrs; conditions: NCI-H23, 48 h; outline: as §2
NCI-H460 = assay: Anticancer activity against human NCI-H460 cells after 48 hrs; conditions: NCI-H460, 48 h; outline: as §2
NCI-H522 = assay: Anticancer activity against human NCI-H522 cells after 48 hrs; conditions: NCI-H522, 48 h; outline: as §2
COLO 205 = assay: Anticancer activity against human COLO205 cells after 48 hrs; conditions: COLO 205, 48 h; outline: as §1
HCT-15 = assay: Anticancer activity against human HCT15 cells after 48 hrs; conditions: HCT-15, 48 h; outline: as §1
SW-620 = assay: Anticancer activity against human SW620 cells after 48 hrs; conditions: SW-620, 48 h; outline: as §2
SF-268 = assay: Anticancer activity against human SF268 cells after 48 hrs; conditions: SF-268, 48 h; outline: as §2
SNB-19 = assay: Anticancer activity against human SNB19 cells after 48 hrs; conditions: SNB-19, 48 h; outline: as §2
SNB-75 = assay: Anticancer activity against human SNB75 cells after 48 hrs; conditions: SNB-75, 48 h; outline: as §2
U-251 = assay: Anticancer activity against human U251 cells after 48 hrs; conditions: U-251, 48 h
Outline: (§3)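 NCI ~60 human tumour cell line panel with a 48 h incubation. GI50 is the concentration giving a 50% fall in net growth, TGI gives total growth inhibition, and LC50 gives a net 50% loss of initial cells. An effect not reached or exceeded is reported as greater or less than the highest or lowest concentration tested.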

LOX IMVI = assay: Anticancer activity against human LOXIMVI cells after 48 hrs; outline: as §1
M14 = assay: Anticancer activity against human M14 cells after 48 hrs; conditions: M14, 48 h; outline: as §1
SK-MEL-5 = assay: Anticancer activity against human SK-MEL-5 cells after 48 hrs; conditions: SK-MEL-5, 48 h; outline: as §2
UACC-257 = assay: Anticancer activity against human UACC257 cells after 48 hrs; conditions: UACC-257, 48 h; outline: as §3
UACC-62 = assay: Anticancer activity against human UACC62 cells after 48 hrs; conditions: UACC-62, 48 h; outline: as §3
IGROV-1 = assay: Anticancer activity against human IGROV1 cells after 48 hrs; conditions: IGROV-1, 48 h; outline: as §1
OVCAR-4 = assay: Anticancer activity against human OVCAR4 cells after 48 hrs; conditions: OVCAR-4, 48 h; outline: as §2
NCI/ADR-RES = assay: Anticancer activity against human NCI/ADR-RES cells after 48 hrs; outline: as §2
SK-OV-3 = assay: Anticancer activity against human SKOV3 cells after 48 hrs; conditions: SK-OV-3, 48 h; outline: as §2
786-0 = assay: Anticancer activity against human 786-0 cells after 48 hrs; conditions: 786-0, 48 h; outline: as §1
A498 = assay: Anticancer activity against human A498 cells after 48 hrs; conditions: A498, 48 h; outline: as §1
ACHN = assay: Anticancer activity against human ACHN cells after 48 hrs; outline: as §1
SN12C = assay: Anticancer activity against human SN12C cells after 48 hrs; outline: as §2
TK-10 = assay: Anticancer activity against human TK10 cells after 48 hrs; conditions: TK-10, 48 h; outline: as §3
MDA-MB-231 = assay: Anticancer activity against human MDA-MB-231 cells after 48 hrs; conditions: MDA-MB-231, 48 h; outline: as §1
[1] = Anticancer activity against human Hs 578T cells after 48 hrs; outline: as §1
BT-549 = assay: Anticancer activity against human BT549 cells after 48 hrs; conditions: BT-549, 48 h; outline: as §1
MDA-MB-468 = assay: Anticancer activity against human MDA-MB-468 cells after 48 hrs; conditions: MDA-MB-468, 48 h; outline: as §1
[2] = read-out: LC50 (the source's name)

COc1ccc(C2CC(c3cc(Cl)c(C)cc3O)=NN2c2ccc(S(N)(=O)=O)cc2)cc1OC (configuration not stated)
GI50 (K562): 3.18 µM
LC50 (concentration killing 50% of initial cells) (K562): > 100 µM
GI50 (SR): 2.82 µM
LC50 (concentration killing 50% of initial cells) (SR): > 100 µM
GI50 (EKVX): 4.15 µM
TGI (EKVX): 100 µM
CC50 (EKVX; [2]): > 100 µM
GI50 (HOP-62): 3.92 µM
LC50 (concentration for 50% net loss of initial cells) (HOP-62): 52.4 µM
TGI (HOP-62): 14.1 µM
GI50 (NCI-H23): 3.11 µM
LC50 (concentration killing 50% of initial cells) (NCI-H23): > 100 µM
TGI (NCI-H23): 13.6 µM
GI50 (NCI-H460): 2.5 µM
LC50 (50% lethal concentration) (NCI-H460): 22 µM
TGI (NCI-H460): 5.85 µM
GI50 (NCI-H522): 2.95 µM
LC50 (concentration killing 50% of initial cells) (NCI-H522): 69.3 µM
TGI (NCI-H522): 9.61 µM
GI50 (COLO 205): 1.93 µM
LC50 (concentration giving net 50% loss of initial cells) (COLO 205): 6.02 µM
TGI (COLO 205): 3.41 µM
GI50 (HCT-15): 3.32 µM
TGI (HCT-15): 20.2 µM
CC50 (HCT-15; [2]): > 100 µM
GI50 (SW-620): 4.08 µM
TGI (SW-620): 26.6 µM
CC50 (SW-620; [2]): > 100 µM
GI50 (SF-268): 4.74 µM
LC50 (concentration killing 50% of initial cells) (SF-268): > 100 µM
GI50 (SNB-19): 5.53 µM
TGI (SNB-19): 89.3 µM
CC50 (SNB-19; [2]): > 100 µM
GI50 (SNB-75): 2.7 µM
TGI (SNB-75): 97.2 µM
CC50 (SNB-75; [2]): > 100 µM
GI50 (U-251): 3.71 µM
TGI (U-251): 14 µM
CC50 (U-251; [2]): 48.2 µM
GI50 (LOX IMVI): 3.35 µM
TGI (LOX IMVI): 11 µM
CC50 (LOX IMVI; [2]): 37.4 µM
GI50 (M14): 2.61 µM
TGI (M14): 7.26 µM
CC50 (M14; [2]): 38.3 µM
GI50 (SK-MEL-5): 4.28 µM
LC50 (SK-MEL-5): 39.7 µM
TGI (SK-MEL-5): 15.2 µM
GI50 (UACC-257): 4.22 µM
LC50 (UACC-257): > 100 µM
TGI (UACC-257): 19.7 µM
GI50 (UACC-62): 3.13 µM
LC50 (UACC-62): 43.3 µM
TGI (UACC-62): 12.9 µM
GI50 (IGROV-1): 2.34 µM
LC50 (net 50% loss of initial cells) (IGROV-1): 28.8 µM
TGI (IGROV-1): 5.46 µM
GI50 (OVCAR-4): 4.18 µM
LC50 (OVCAR-4): > 100 µM
GI50 (NCI/ADR-RES): 3.39 µM
TGI (NCI/ADR-RES): 14.1 µM
CC50 (NCI/ADR-RES; [2]): > 100 µM
GI50 (SK-OV-3): 4.51 µM
TGI (SK-OV-3): 38.3 µM
CC50 (SK-OV-3; [2]): > 100 µM
GI50 (786-0): 2.37 µM
TGI (786-0): 5.04 µM
CC50 (786-0; [2]): > 100 µM
GI50 (A498): 3.98 µM
TGI (A498): 24.7 µM
CC50 (A498; [2]): > 100 µM
GI50 (ACHN): 3.15 µM
TGI (ACHN): 12.2 µM
CC50 (ACHN; [2]): > 100 µM
GI50 (SN12C): 3.7 µM
LC50 (SN12C): > 100 µM
TGI (SN12C): 30 µM
GI50 (TK-10): 3.97 µM
LC50 (TK-10): > 100 µM
TGI (TK-10): 18.4 µM
GI50 (MDA-MB-231): 3.81 µM
TGI (MDA-MB-231): 12.5 µM
CC50 (MDA-MB-231; [2]): 40.4 µM
GI50 [1]: 3.29 µM
TGI [1]: 34.3 µM
CC50 [1, 2]: > 100 µM
GI50 (BT-549): 3.03 µM
TGI (BT-549): 13.4 µM
CC50 (BT-549; [2]): 95.6 µM
GI50 (MDA-MB-468): 2.58 µM
TGI (MDA-MB-468): 9.51 µM
CC50 (MDA-MB-468; [2]): > 100 µM
